Experimental data gathered from unrelated publications.
Protocols differ between the studies behind these lines.
Target: Ephrin type-B receptor 2 (EPHB2, Homo sapiens, UniProt P29323)
One construct used (P29323 19-1055): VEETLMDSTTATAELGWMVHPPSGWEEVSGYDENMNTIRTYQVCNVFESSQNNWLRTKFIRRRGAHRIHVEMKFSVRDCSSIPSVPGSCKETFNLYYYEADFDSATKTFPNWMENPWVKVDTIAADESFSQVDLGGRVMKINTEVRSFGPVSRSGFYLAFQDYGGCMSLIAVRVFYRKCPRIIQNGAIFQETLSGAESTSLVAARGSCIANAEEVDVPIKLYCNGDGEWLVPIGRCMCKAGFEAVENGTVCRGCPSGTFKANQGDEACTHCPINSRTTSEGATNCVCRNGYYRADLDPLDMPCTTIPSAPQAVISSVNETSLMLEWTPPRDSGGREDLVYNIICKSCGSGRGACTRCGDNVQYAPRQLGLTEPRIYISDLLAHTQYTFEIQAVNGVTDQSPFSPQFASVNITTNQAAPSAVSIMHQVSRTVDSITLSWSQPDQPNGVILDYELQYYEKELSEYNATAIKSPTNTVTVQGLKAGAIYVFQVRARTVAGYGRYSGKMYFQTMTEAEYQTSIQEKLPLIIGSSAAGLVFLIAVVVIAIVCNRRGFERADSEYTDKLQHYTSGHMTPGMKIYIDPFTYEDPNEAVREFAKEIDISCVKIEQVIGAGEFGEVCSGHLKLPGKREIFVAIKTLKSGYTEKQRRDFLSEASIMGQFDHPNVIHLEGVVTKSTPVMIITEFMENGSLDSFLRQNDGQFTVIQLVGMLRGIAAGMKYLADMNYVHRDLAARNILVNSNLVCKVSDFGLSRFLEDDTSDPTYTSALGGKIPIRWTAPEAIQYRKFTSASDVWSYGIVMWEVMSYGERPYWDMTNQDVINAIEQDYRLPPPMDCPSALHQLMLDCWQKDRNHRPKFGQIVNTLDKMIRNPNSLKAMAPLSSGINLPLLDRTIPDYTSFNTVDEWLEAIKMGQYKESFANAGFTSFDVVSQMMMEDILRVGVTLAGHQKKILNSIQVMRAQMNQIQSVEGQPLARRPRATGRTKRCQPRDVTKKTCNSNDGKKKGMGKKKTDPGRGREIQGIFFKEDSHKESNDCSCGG

SMILES | test | conditions | endpoint | result
CNC(=O)c1cc2c(Oc3ccc(NC(=O)C4(C(=O)Nc5ccc(F)cc5)CC4)cc3)ccnc2cc1OC | enzyme activity, inhibitor, radiometric | 1 µM | inhibition | 95%
O=C1NC(=O)c2cc(Nc3ccc(F)cc3)c(Nc3ccc(F)cc3)cc21 | cell-free assay | 0.5 µM | remaining signal | 89.3%
O=C(NS(=O)(=O)c1ccc(NCC2CCOCC2)c([N+](=O)[O-])c1)c1ccc(N2CCN(Cc3ccc(C(F)(F)F)cc3-c3ccc(Cl)cc3)CC2)cc1Oc1cnc2[nH]ccc2c1 | cell-free assay, competition with immobilised ligand | 1 µM | remaining binding | 100%
Cc1ccc(Nc2nccc(N(C)c3ccc4c(C)n(C)nc4c3)n2)cc1S(N)(=O)=O | enzyme activity, inhibitor | 0.3 µM | inhibition | 7%
CC/C(=N\NC(=O)NCc1cccc(O)c1)c1ccc(O)c(C)c1O | enzyme activity, inhibitor | 0.1 µM | inhibition | 1.5%
O=C(Nc1cnn(-c2csc(C(=O)NC3COC3)c2)c1)Nc1ccccc1Cl | enzyme activity, inhibitor | 5 µM | remaining activity | 101%
COc1cc2ncnc(Nc3ccc(F)c(Cl)c3)c2cc1OCCCN1CCOCC1 | cell-free assay | 0.5 µM | remaining signal | 87.7%
Cc1cc(NC(=O)c2cccc3cc(-c4cccc5[nH]nc(N)c45)ccc23)ccc1F | enzyme activity, inhibitor | 0.1 µM | activity vs control | 102%
CSc1cccnc1N1CCN(Cc2nc3ccccc3[nH]2)CC1 | cell-free assay, competition with immobilised ligand | 1 µM | remaining binding | 99%
Cc1ccc(C(=O)Nc2ccc(CN3CCN(C)CC3)c(C(F)(F)F)c2)cc1C#Cc1cnc2cccnn12 | cell-free assay | 23.5 nM | remaining signal | 49%
COc1cccc2c(NCc3ccccc3)nc(-n3c(N)nc4ccccc43)nc12 | target engagement in cells, inhibitor, chemoproteomics | 20 mM | inhibition | 8.3%
O=C(NCc1ncc(C(F)(F)F)cc1Cl)c1ccc2c(c1)C1(CCS(=O)(=O)CC1)[C@H](C1CC1)N2S(=O)(=O)c1ccc(F)cc1 | cell-free assay, competition with immobilised ligand | 1 µM | remaining binding | 100%
COc1cc(Nc2cnc(C#N)c(O[C@H](C)CN(C)C)n2)ncc1-c1cnn(C)c1 | enzyme activity, inhibitor, radiometric | 10 µM | remaining activity | 63%
COc1cc2ncnc(Nc3ccc(Oc4ccccc4)cc3C)c2cc1OC | enzyme activity, inhibitor | 1 µM | inhibition | 25%
CN(C)C1CCN(CC#Cc2nn(C3CCCC3)c3nc(NCc4ccccc4)ncc23)C1 (stereo not shown) | enzyme activity, inhibitor, FRET | 1 µM | inhibition | 8%
CC(C)CC(=O)N1CCc2nc(-c3ccc(Br)cc3)nc(N(C)Cc3ccccc3)c2C1 | cell-free assay, competition with immobilised ligand | 0.1 µM | remaining binding | 80%
CCCS(=O)(=O)Nc1ccc(F)c(C(=O)c2c[nH]c3ncc(-c4ccc(Cl)cc4)cc23)c1F | enzyme activity, inhibitor | 1 µM | inhibition | < 10%
Cc1ccc(C(=O)NCc2ccsc2)cc1C#Cc1cn(C(C)C)c2ncnc(N)c12 | enzyme activity, inhibitor | 1 µM | activity vs control | 2%
CNC(=O)c1cc(Oc2ccc(NC(=O)Nc3ccc(Cl)c(C(F)(F)F)c3)cc2)ccn1 | enzyme activity, inhibitor | 10 µM | inhibition | 95%
C#Cc1cccc(Nc2ncnc3cc(OCCOC)c(OCCOC)cc23)c1 | cell-free assay | 0.5 µM | remaining signal | 95.1%
CC(C)(O)c1cncc(-c2nc3ccc(F)cc3n2C2CC2)c1 | cell-free assay, competition with immobilised ligand | 1 µM | remaining binding | 99%
Nc1ncnc2occ(-c3ccc(NC(=O)Nc4cc(C(F)(F)F)ccc4F)cc3)c12 | cell-free assay | 20 µM | remaining signal | 0%
FC(F)(F)c1ccc2c(c1)nc(-c1cccnc1)n2C1CC1 | cell-free assay, competition with immobilised ligand | 1 µM | remaining binding | 83%
Cn1c(=O)n(-c2ccc(C(C)(C)C#N)cc2)c2c3cc(-c4cnc5ccccc5c4)ccc3ncc21 | enzyme activity, inhibitor | 10 µM | remaining activity | 77%
CNC(=O)Nc1ccc2c(c1)CC[C@@]21OC(=O)N(CC(=O)N(Cc2ccc(F)cc2)[C@@H](C)C(F)(F)F)C1=O | cell-free assay, competition with immobilised ligand | 1 µM | remaining binding | 72%
CCN(CC)CCNC(=O)c1c(C)[nH]c(/C=C2\C(=O)Nc3ccc(F)cc32)c1C | enzyme activity, inhibitor | 10 µM | inhibition | 90%
O=C1Nc2ccc(Cl)cc2C1=Cc1cc(Cl)c(O)c(Cl)c1 | cell-free assay | 0.5 µM | remaining signal | 90.9%
CN(C(=O)c1ccccc1)c1cc(N(C)c2ccc3c(c2)CCc2ccc(C(=O)NCCN4CCOCC4)cc2C3=O)ccc1F | cell-free assay, competition with immobilised ligand | 1 µM | remaining binding | 82%
